High-throughput results: PubChem BioAssay, The Scripps Research Institute Molecular Screening Center
Compounds with a hit are over-represented: about 4.7% of the library has one in this group of screens.
MC4R antag cAMP – blocks human MC4R cAMP signaling | MC4R-expressing cells, MTII-stimulated cAMP, LANCE TR-FRET | inhibition, % at 6.5 µM | 360,000 compounds, 0.48% hits | AID 540295;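 active = inhibition above its plate's cutoff, the mean of tested wells on that plate plus 3 SD, cut at about 29% in these data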
Target sequence (P32245 whole entry, looked up): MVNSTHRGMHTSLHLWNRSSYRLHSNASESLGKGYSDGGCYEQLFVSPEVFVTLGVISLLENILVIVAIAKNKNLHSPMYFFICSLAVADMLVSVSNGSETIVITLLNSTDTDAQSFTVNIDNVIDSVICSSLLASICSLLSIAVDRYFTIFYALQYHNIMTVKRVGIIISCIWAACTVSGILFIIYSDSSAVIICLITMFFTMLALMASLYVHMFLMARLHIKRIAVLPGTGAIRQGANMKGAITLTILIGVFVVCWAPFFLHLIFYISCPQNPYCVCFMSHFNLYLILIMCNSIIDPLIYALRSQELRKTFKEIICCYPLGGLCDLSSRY
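System – human MC4R-expressing U2OS cells · Also added – Melanotan II · Dosing – one concentration, 6.5 µM nominal · Timing – 30-min compound, 1-h challenge, 1-h detection, room temperature · Measured by – Eu-cAMP/anti-cAMP TR-FRET, emission 671 nm · Replicates – singlicate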
MC4R barr agon – activates human MC4R beta-arrestin recruitment. P32245. U2OS MC4R beta-arrestin complementation, luminescence; percent of melanotan II response, DMSO zero. activation, % at 8.9 µM. 360,000 compounds, 0.98% hits;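 active = activation above a per-plate cutoff, the mean activation of sample wells on that plate plus 3 SD, cut at about 8% in these data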
GAA850 FXN act – activators of GAA850 frataxin (FXN) promoter. HEK293 lucGAA850 FXN promoter luciferase reporter, 24 h; percent of 10 µM SAHA response. activation, % at 6 µM. 360,000 compounds, 0.56% hits;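 active = activation above the average of all compounds screened plus 3 SD, cutoff fixed separately per campaign, cut at about 7.5% in these data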
AHR activator – human AHR activation | P35869 | AHR-responsive luciferase reporter cells, luminescence | activation, % at 5 µM | 320,000 compounds, 2.5% hits; in the data active = activation above about 47%
m5-HT2A agonist – agonists of mouse serotonin 5-HT2A receptor (HTR2A) | P35363 | CHO-K1 mHTR2A beta-arrestin complementation, luminescence; percent of 30 µM serotonin response | activation, % at 7.6 µM | 360,000 compounds, 0.66% hits | AID 624169;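 active = activation above a run cutoff, the mean activation of all tested compounds plus 3 SD, cut at about 14% in these data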
MC4R barr conf – human MC4R beta-arrestin agonism confirmation. U2OS MC4R beta-arrestin recruitment, luminescence; scaled DMSO 0%, Melanotan II 100%. activation, % at 8.9 µM. 2,400 compounds, 31% hits. AID 602192. shares compounds with MC4R barr agon;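 active = mean activation across replicates above the hit cutoff set in the earlier primary screen, cut at about 8% in these data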
MOR DOR agonist – OPRM1-OPRD1 heterodimer agonism counter-screen; activation, % at 9.2 µM; AID 602194; U2OS PathHunter beta-arrestin, beta-gal luminescence; percent of deltorphin B response, DMSO zero; shares compounds with MC4R barr agon; 2,400 compounds, 5.8% hits;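 active = mean activation across replicates exceeds the hit threshold derived in the earlier primary screen, cut at about 18% in these data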
Numbers stand for hits; . = inactive; / = no result shown.

SMILES	MC4R antag cAMP	MC4R barr agon	GAA850 FXN act	AHR activator	m5-HT2A agonist	MC4R barr conf	MOR DOR agonist
Fc1ccc(/C=N/Nc2nn[nH]n2)cc1	.	.	.	.	.	/	/
CCCC(=O)Nc1nc2ccc(C(=O)OCC)cc2s1	.	.	.	.	.	/	/
CCOc1ccc(C(=O)NC(=S)Nc2ccc(NC(=O)c3ccco3)c(C)c2)cc1[N+](=O)[O-]	.	10	.	.	.	.	.
CC1(C(=O)NCCc2ccccc2)Cc2c(-c3ccc(C(N)=O)cc3)ccnc2O1 (stereo not drawn)	.	.	.	/	.	/	/
Cc1nn(Cc2c(Cl)cccc2Cl)c(C)c1NC(=O)c1sc2ccccc2c1Cl	.	45.3	.	.	.	.	.
Cc1cccc(Oc2nccc(C(F)(F)F)c2C(=O)Nc2ccc(F)cc2F)c1	.	20	.	.	.	.	.
Cc1c(/C=N\NC(=O)C2(C)CC2(Cl)Cl)cnn1C (stereo not drawn)	.	.	.	.	.	/	/
O=C(NC1CCCC1)C(c1ccccc1)n1c(Cc2cc(F)cc(F)c2)nc2ccccc21 (stereo not drawn)	/	/	/	/	.	/	/
Cc1cccc(NC(=O)CNC(=O)c2sc3ccccc3c2Cl)n1	.	11.2	.	.	.	.	.
COc1nnc(-c2ccc(C)c(S(=O)(=O)NC(C)C)c2)c2ccccc12	.	.	.	.	.	/	/
COCCCN1CCN(C2Cc3ccccc3Sc3ccc(Cl)cc32)CC1 (stereo not drawn)	.	13	.	.	.	.	.
CCOC(=O)C1=C(CC)Nc2ccccc2N=C1NC(=O)c1cc(S(=O)(=O)N2CCOCC2)ccc1C	.	.	.	.	.	/	/
O=C(CNc1ccc2ccccc2c1)N/N=C/c1ccncc1	.	.	.	.	.	/	/
CCc1ccc(C(O)c2ncc(-c3cccc(C(F)(F)F)c3)[nH]2)cc1 (stereo not drawn)	.	12.8	.	/	.	10.5	.
Cc1ccc(NC(=O)c2ccc(-c3nn(C)c(=O)c4ccccc34)cc2)cc1	.	22	.	.	.	.	.
CCCc1cc(=O)oc2cc3oc(C)c(C)c3cc12	.	13.2	.	.	.	.	.
CCN1C[C@@H]2[C@@H]3C(=O)N(C)C(=O)[C@@H]3[C@](Cc3ccccc3)(C1=O)N2C(=O)c1ccc(Cl)c(Cl)c1	.	.	.	/	.	/	/
O=C(CN1c2ccccc2Sc2ccccc21)NNC(=O)Nc1ccc(Cl)cc1	.	.	.	.	.	/	/
Brc1ccc2nc(-c3c[nH]c4ccccc34)cn2c1	.	.	.	.	.	/	/
O=C(COc1ccc(F)cc1Br)Nc1ccccc1N1CCOCC1	.	.	.	/	.	/	/
CCOC(=O)c1ccc(-n2nc(C)cc2C)cc1	.	.	.	.	.	/	/
Cc1ccc(C)c(C(=O)Cn2ncc(Cl)c(Cl)c2=O)c1	.	.	.	.	.	/	/
CCOc1cc(NC(=O)c2ccco2)c(OCC)cc1NC(=O)c1cc(OC)c(OC)c(OC)c1	.	13	.	.	.	.	53
O=C(NCCc1ccccc1)[C@@H]1CC=C[C@@H]2CCN(Cc3ccc(Cl)c(Cl)c3)C(=O)[C@@H]21	.	12	.	.	.	9.3	.
COc1ccccc1C(=O)NC(=S)Nc1ccc(NC(=O)c2ccco2)cc1	.	11	.	.	.	.	.
SMILES	MC4R antag cAMP	MC4R barr agon	GAA850 FXN act	AHR activator	m5-HT2A agonist	MC4R barr conf	MOR DOR agonist
CCC(C)c1ccc(S(=O)(=O)N2CCN(C(=O)c3ccc(Cl)c(S(=O)(=O)N4CCOCC4)c3)CC2)cc1 (stereo not drawn)	.	.	.	/	.	/	/
Cc1ccc(NC(=O)c2sc(N)nc2-c2ccc([N+](=O)[O-])cc2)cc1C	.	11	.	.	.	.	.
Cc1ccc(CSc2nnc(Nc3ccc(C)cc3)s2)cc1	.	19	.	.	.	.	.
Cc1nn(-c2ccccc2)c2[nH]c(=O)cc(C(F)(F)F)c12	.	.	.	.	.	/	/
CCOc1ccc(N)c(SSc2cc(OCC)ccc2N)c1	.	10.8	.	.	.	.	.
CN(C)CCOc1ccc(-c2c(-c3ccsc3)sc3ccccc23)cc1	.	13.2	.	.	.	22.6	.
O=C(/C=C/c1ccc2c(c1)OCCO2)N1CCN(c2ccc(F)cc2)CC1	.	.	.	.	.	/	/
O=[N+]([O-])c1ccc(N=Nc2c(O)[nH]c3ccc(F)cc23)cc1	.	18	.	.	.	10	.
COc1ccc2[nH]c3c(c2c1)CCNC3=O	.	.	.	.	.	/	/
O=C(NCc1ccccn1)c1cc(-c2ccccc2)nc2ccccc12	.	.	.	.	.	/	/
NC(=O)CC(NC(=O)c1ccccc1)c1ccc(NCCc2ccc(Cl)cc2)c([N+](=O)[O-])c1 (stereo not drawn)	.	13	.	.	.	.	.
O=c1c2ccccc2nc(/C=C/c2ccc(O)cc2)n1CCc1ccccc1	.	14.6	.	72.2	.	.	.
CC1(C)Oc2ccc3ccc(=O)oc3c2/C(=C/Nc2ccccc2)C1=O	.	9.8	.	.	.	.	.
CCn1c(CNc2nc3ccccc3n2C(C)C)nc2ccccc21	.	.	.	.	.	/	/
Cc1ccccc1NC(=O)CN1C(=O)NC2(CCCCCCC2)C1=O	.	.	.	/	.	/	/
O=c1cnnc(N/N=C/c2c[nH]c3ccccc23)[nH]1	.	.	.	.	.	/	/
N#C/C(=C\c1cn(CCOc2ccccc2)c2ccccc12)C(=O)NCc1cccs1	.	23	.	.	.	.	.
COc1ccc2c(c1)cc(C(=O)N[C@@H](CCSC)C(=O)N1CCC[C@H]1C(=O)O)n2C	.	.	.	.	.	/	/
C/C(=N\Nc1nc2ccccc2[nH]1)c1ccc2c(c1)OCO2	.	15	.	128	.	.	.
CCC(=O)NC(=S)Nc1ccc(NC(=O)COc2ccc(Cl)c(C)c2)cc1	.	19	.	.	.	.	.
Cc1cnc(C(=O)Nc2cccc(-c3nnc4n3CCCCC4)c2)cn1	.	.	.	.	.	/	/
Nc1c(-c2ccccn2)cnn1-c1nc(-c2ccc(F)cc2)cs1	.	9.7	.	63	.	.	.
NC(c1csc(Nc2cc(Oc3ccccc3)ncn2)n1)C1CCCCC1 (stereo not drawn)	.	10	.	/	.	28	20
O=C(CSc1ccc(F)cc1)Nc1ccc(C2SCCS2)cc1	.	10.4	.	.	.	.	.
Cc1cc(-c2ccc(Cl)cc2)oc(=O)c1NC(=O)c1ccccc1	.	.	.	.	.	/	/
